Kir21 inh: inhibitors of mouse Kir2.1 inward-rectifier potassium channel | Inward rectifier potassium channel 2 (Mus musculus), P35561 | HEK293-Kir2.1, FluxOR thallium flux fluorescence; stronger effect = lower value | B-score at 10 µM | 310,000 compounds, 0.85% hits | AID 1672, 2009;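 active means fluorescence ratio B-score at or below minus 3 SD of library scores, with starting-brightness B-score within 2 SD, cut at about -4.2 in these data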;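 further: channel flux triggered by added potassium and thallium sulfate stimulus; B-score of peak minus minimum fluorescence over baseline after thallium stimulus; more negative B-score means stronger Kir2.1 block with less thallium influx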
KCNK9 block: KCNK9 potassium channel inhibitors, primary screen, HEK293 cells, thallium flux; 310,000 compounds, 1.2% hits; AID 488922, 2010; B-score at 10 µM; FluxOR thallium flux fluorescence; stronger effect = lower value; Potassium channel subfamily K member 9 (Homo sapiens), Q9NPC2;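 active means ratio B-score over 3 SD below the library mean, with starting fluorescence within 5 SD of its mean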;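 further: negative B-score means less thallium flux so channel inhibition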
KCNQ1 inh: inhibitors of human KCNQ1 channel, primary screen, cell-based, thallium flux, high-throughput; CHO-K1 KCNQ1, FluxOR thallium flux fluorescence; stronger effect = higher value; AID 2642, 2010; 310,000 compounds, 1.3% hits; Potassium voltage-gated channel subfamily KQT member 1 (Homo sapiens), P51787; B-score at 10 µM;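 active means compounds whose thallium flux B-score, printed positive for inhibition, exceeds three library SD while starting fluorescence stays within three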;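 further: channel opened by potassium depolarization with thallium stimulus after 20 min compound exposure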
KCNQ1 pot: potentiators or activators of KCNQ1 channel, primary screen, cell-based, thallium flux, high-throughput. Potassium voltage-gated channel subfamily KQT member 1 (Homo sapiens), P51787. CHO-K1 KCNQ1, thallium flux FluxOR fluorescence; stronger effect = higher value. B-score at 10 µM. 310,000 compounds, 0.35% hits;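 active means fluorescence ratio B-score, a plate-corrected score, at least three library SD, with initial intensity B-score within 5 SD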
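Doses: Single concentration per compound, DMSO matched to controls | Test system: KCNQ1-transfected CHO-K1 cells | Timing: 90 min dye loading and 20 min compound exposure, both at room temperature | Measured by: Kinetic FluxOR thallium fluorescence, 10-s 1-Hz baseline, 110-s post-stimulus read | Medium: Assay buffer with matched DMSO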
hERG rescue: hERG rescue from dofetilide block, primary screen, cell-based, CHO-hERG, FluxOR thallium flux, dofetilide IC70 | 310,000 compounds, 0.51% hits | dofetilide IC70 present | activation (rescue from dofetilide block), less the hit threshold, % at 10 µM | Voltage-gated inwardly rectifying potassium channel KCNH2 (Homo sapiens), Q12809;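 active means activation above the mean of controls blocked by dofetilide plus 5 SD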;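 further: thallium influx through hERG after potassium depolarization seen as dye fluorescence rise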
Target sequence (Q12809 whole entry, looked up): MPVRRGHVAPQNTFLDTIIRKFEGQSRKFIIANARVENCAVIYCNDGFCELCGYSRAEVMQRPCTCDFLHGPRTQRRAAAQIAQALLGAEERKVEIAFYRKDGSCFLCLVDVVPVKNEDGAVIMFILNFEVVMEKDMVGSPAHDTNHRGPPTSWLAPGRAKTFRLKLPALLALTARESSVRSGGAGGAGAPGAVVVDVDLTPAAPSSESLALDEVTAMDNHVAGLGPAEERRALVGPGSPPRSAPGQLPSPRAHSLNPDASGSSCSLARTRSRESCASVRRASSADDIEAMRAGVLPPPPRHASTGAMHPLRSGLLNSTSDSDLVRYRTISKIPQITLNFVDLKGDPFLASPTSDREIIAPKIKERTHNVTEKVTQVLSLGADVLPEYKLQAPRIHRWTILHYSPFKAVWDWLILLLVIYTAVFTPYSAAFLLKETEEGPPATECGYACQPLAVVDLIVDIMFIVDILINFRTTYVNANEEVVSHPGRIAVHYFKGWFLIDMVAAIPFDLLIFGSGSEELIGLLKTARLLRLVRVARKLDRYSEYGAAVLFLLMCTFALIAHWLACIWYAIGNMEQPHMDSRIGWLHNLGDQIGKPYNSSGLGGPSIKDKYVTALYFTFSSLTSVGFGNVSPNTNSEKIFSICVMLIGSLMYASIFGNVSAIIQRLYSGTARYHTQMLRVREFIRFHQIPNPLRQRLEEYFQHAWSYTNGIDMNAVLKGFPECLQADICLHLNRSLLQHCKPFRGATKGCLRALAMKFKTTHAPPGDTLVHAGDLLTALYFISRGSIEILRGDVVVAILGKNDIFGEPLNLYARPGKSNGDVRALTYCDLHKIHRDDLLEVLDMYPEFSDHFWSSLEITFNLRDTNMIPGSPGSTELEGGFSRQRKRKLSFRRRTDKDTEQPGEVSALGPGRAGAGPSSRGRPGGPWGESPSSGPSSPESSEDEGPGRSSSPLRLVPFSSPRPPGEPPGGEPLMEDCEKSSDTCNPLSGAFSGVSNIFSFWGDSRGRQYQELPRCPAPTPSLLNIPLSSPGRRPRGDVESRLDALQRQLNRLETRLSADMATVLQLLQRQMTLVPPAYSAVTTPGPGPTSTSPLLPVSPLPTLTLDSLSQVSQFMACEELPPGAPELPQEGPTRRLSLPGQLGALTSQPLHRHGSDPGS
KCNK3 block: human KCNK3 channel inhibitors, primary screen, CHO cells, FluxOR thallium flux, B-score. Potassium channel subfamily K member 3 (Homo sapiens), O14649. FluxOR fluorescence; stronger effect = lower value. B-score at 10 µM. 340,000 compounds, 0.84% hits. AID 602410, 2012;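 active means B-score under library mean minus 4 SD, starting fluorescence ratio at most library mean plus 5 SD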;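 further: more negative B-score means stronger inhibition of thallium flux through KCNK3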
Hits are given with their value; – = inactive; · = no result shown; ! = not confirmed by another sample. Only some compounds are listed: those with a hit (about 3.7% of all), similar ones and a draw of the others.

SMILES	Kir21 inh	KCNK9 block	KCNQ1 inh	KCNQ1 pot	hERG rescue	KCNK3 block
CCC(C)NC(=O)CCc1c(C)nc2c(c(C)nn2-c2ccccc2)c1C (stereo unspecified)	–	–	–	–	–	–
CC(Sc1ccc(Cl)cc1)C(=O)NNC(=O)c1ccccc1O (stereo unspecified)	–	–	6	–	–	–
CCN(C(=O)COC(=O)c1cc(Cl)ccc1OC)c1c(N)n(Cc2ccccc2)c(=O)[nH]c1=O	·	·	·	·	·	–
Cc1ccc(S(=O)(=O)Nc2ncnc3sc(C)c(C)c23)cc1	·	·	·	·	·	–
O=C(Nc1cccc(-c2cccc(Cl)c2)c1)C1CCN(Cc2ccc(CO)o2)CC1	-6.1	–	–	–	–	–
O=S(=O)(Nc1cccc(CCc2ccccn2)c1)c1ccc(Cl)cc1	-9.2	–	–	–	–	–
CC[n+]1c(/C=C/N(C)c2ccccc2)oc2ccccc21	–	–	8	–	–	–
Cc1ccc(-c2cc3nc(C)cc(C)n3n2)cc1	–	–	–	–	–	–
Cc1ccc(NC(=O)C(C)OC(=O)/C=C/c2ccccc2)cc1 (stereo unspecified)	–	–	–	–	–	–
CN(C)c1nc(C#N)nc(N(C)C)n1	–	–	–	–	10	–
CC(=O)Nc1ccc(Nc2nc3ccccc3nc2NS(=O)(=O)c2ccc(Cl)c([N+](=O)[O-])c2)cc1	·	·	·	·	·	–
COc1ccc2oc(C(=O)N(Cc3ccco3)Cc3cccs3)c(C)c2c1	–	–	9	–	–	–
O=C(O)CSc1nc(SCc2ccccc2Cl)nc2c1CCCC2	–	–	–	–	–	–
O=Cc1s/c(=N\S(=O)(=O)c2ccccc2)n(CCCCl)c1Cl	–	–	–	–	7.4	–
Cc1ccc(CSCC(=O)N(C)CC(=O)Nc2ccc(Cl)c(Cl)c2)cc1	–	–	–	–	–	–
CC12CCC(C(=O)NCc3ccc4c(c3)OCO4)(CC1=O)C2(C)C (stereo unspecified)	–	–	–	–	5.3	–
CCOc1ccc(NC(=O)CSc2nc3ccccc3nc2N2CCCC2)cc1	–	–	–	–	–	–
COc1cccc(OC)c1OCCCCCc1c(C)n[nH]c1C	-4.46	–	–	–	–	–
Cc1ccc(-n2cc(CNCCCn3ccnc3C)c(-c3ccc(F)cc3)n2)cc1	-7.9	–	–	–	–	–
CC(OC(=O)Cc1c[nH]c2ccccc12)C(=O)Nc1ccccc1[N+](=O)[O-] (stereo unspecified)	-6.45	–	–	–	–	–
O=C(Nc1cccc(N2C(=O)C=CC2=O)c1)c1cccs1	-5.9	–	–	–	–	–
Cc1ccccc1CS(=O)(=O)c1nnc([C@H](Cc2ccccc2)NC(=O)OC(C)(C)C)o1	–	–	–	12	–	–
CCC(C)c1ccccc1NC(=O)c1[nH]c(C)c(C(C)=O)c1C (stereo unspecified)	–	–	–	–	5.8	–
CN(C(=O)CSc1nnc(CN2CCCC2)n1Cc1ccccc1)c1ccccc1	–	–	–	–	–	–
Cc1ccc(CN2CCC(C(=O)Nc3cccc(-c4cccc(F)c4)c3)CC2)o1	-5.1	–	–	–	–	–
SMILES	Kir21 inh	KCNK9 block	KCNQ1 inh	KCNQ1 pot	hERG rescue	KCNK3 block
Cc1nn(C)c(C)c1CCC(=O)N1CCCC(N2CCN(c3ccc(F)cc3)CC2)C1 (stereo unspecified)	–	–	–	–	–	–
CC(C)(C)C(=O)/C(=C\c1ccc([N+](=O)[O-])cc1)n1cncn1	-7.3	–	–	–	–	·
Cc1ccc(OCC(=O)NN=C2C3CC4CC(C3)CC2C4)cc1	·	·	·	·	·	–
CC(C)Sc1nc(C(F)(F)F)cc(=O)n1-c1ccccc1	-4.36	–	–	–	–	–
Cc1cc(Nc2ccc3c(c2)OCCO3)c2cc(Cl)ccc2n1	-5.2	–	–	–	–	–
CCN(Cc1ccccc1)C(=O)CSc1nc(C)cc(C)c1C#N	-4.7	–	–	–	–	–
CC1CC(=Cc2ccc(N)cc2)C(=O)O1 (stereo unspecified)	·	·	·	·	·	–
COc1ccc(-c2[nH]ncc2CN(CCO)CC23CC4CC(CC(C4)C2)C3)c(OC)c1	-5.6	–	–	–	–	–
COC(=O)C1=C(C)N(Cc2ccccc2)C(=NCCc2cccnc2)N[C@H]1c1ccc(Br)cc1	·	·	·	·	·	–
CC(O)Cn1c(N2CCCC2)nc2c1c(=O)[nH]c(=O)n2C (stereo unspecified)	–	–	–	–	–	–
Cc1ccc(SCCNC(=O)c2ccc(C)c(S(=O)(=O)Nc3cccc(C)c3)c2)cc1	–	–	–	–	–	-11
Cc1ccc(NC(=O)C2CC2C)cc1S(=O)(=O)N1CCOCC1 (stereo unspecified)	–	–	–	–	–	–
O=C(NNC(=O)c1ccccc1-n1cccc1)c1ccc(Cl)cc1	–	–	–	–	–	–
CN(CCc1ccccc1)C(=O)c1ccc(NC(=O)Cc2ccc(NC(=O)C3CCN(S(=O)(=O)c4cccc([N+](=O)[O-])c4)CC3)cc2)cc1	·	·	·	·	·	–
O=C(N/N=C/c1c[nH]c2ccccc12)c1sc2ccccc2c1Cl	–	–	–	–	–	–
Cc1ccc(/C=C/C(=O)c2ccccc(=O)c2O)c(C)c1	–	–	–	19	25.6	–
O=C(COC(=O)CNC(=O)c1ccco1)Nc1ncc(Cl)cc1Cl	·	·	·	·	·	–
CCN(Cc1ccccc1)C(=O)COc1ccccc1	–	–	–	–	–	–
CCC[C@@H](CN[C@@H](CNC)[C@H](C)CC)NCC1CCC(C(C)(C)C)CC1 (stereo partly specified)	–	–	–	–	–	–
O=C(CC(CC(=O)c1ccccc1)C(=O)O)c1ccccc1	–	–	–	–	–	–
Nc1c(N2CCCCC2)c2ccccc2oc1=O	–	–	–	–	–	–
Cc1ccc(NC(=O)CN(C)C(=O)COc2ccccc2-c2ccccc2)cc1	·	·	·	·	·	–
CC(C)c1ccc2c(c1)C(N1CCNCC1)Cc1ccc(F)cc1S2 (stereo unspecified)	-5.2	–	–	–	–	–
CC1Cc2ccccc2N1C(=S)NC(=O)C1(C)CC1(Cl)Cl (stereo unspecified)	–	–	–	37	28	–
Cc1ccc(CN(C(=O)c2csnn2)C(C(=O)NC2CCCC2)c2ccc(C)o2)cc1 (stereo unspecified)	–	-6.79	–	–	–	–
O=C(/C=C/c1ccccc1Cl)c1ccccc(=O)c1O	–	–	–	14	16.4	–
